Test results as given in ChEMBL document CHEMBL1681758, “Synthesis and in vitro anti-HSV-1 activity of a novel Hsp90 inhibitor BJ-B11” (Bioorg Med Chem Lett, 2011).
Activity calls are given as the source filed them. No cut-off for these calls is given here.

Columns and labels:
[1] = test system: Human alphaherpesvirus 1; test: Antiviral activity against HSV1 infected in african green monkey Vero cells assessed as inhibition of viral replication by plaque reduction assay; type: functional, organism-based; conditions: Human alphaherpesvirus 1, Vero
How it was run: (§1)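 Vero cells; plaque reduction assay at concentrations found non-cytotoxic by MTT. EC50 is the concentration inhibiting 50% of HSV replication. Mean ± SD of three independent experiments.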

[2] = Therapeutic index, ratio of CC50 for african green monkey Vero cells to EC50 for HSV1; type: cell-based; conditions: read-out: TI
How it was run: (§2)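 TI calculated as CC50 (Vero, MTT) divided by EC50 (Vero, plaque reduction) for the respective HSV type.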

[3] = Cytotoxicity against african green monkey Vero cells by MTT assay; type: cell-based; conditions: chlorocebus sabaeus
How it was run: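 Vero cells; MTT viability read-out. CC50 taken as concentration reducing cell viability by 50%. Mean ± SD of three independent experiments.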

[4] = test system: Human alphaherpesvirus 1; test: Antiviral activity against HSV1 infected in african green monkey Vero cells assessed as reduction of UL52 expression at 1 uM after up to 24 hrs by RT-PCR analysis; type: functional, organism-based
How it was run: (§3)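 Vero monolayer infected with HSV-1 (MOI = 1) with or without 1 µM compound. RNA extracted at 3, 6 and 12 hpi, reverse transcribed, and serially diluted cDNA used for real-time PCR of UL54, UL52 and UL27. Mean ± SD, n = 3; Student's t-test against untreated controls.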

[5] = test system: Human alphaherpesvirus 2; test: Antiviral activity against HSV2 infected in african green monkey Vero cells assessed as inhibition of viral replication by plaque reduction assay; type: functional, organism-based; conditions: Human alphaherpesvirus 2, Vero; how it was run: as §1
[6] = test system: Human alphaherpesvirus 1; test: Antiviral activity against HSV1 infected in african green monkey Vero cells assessed as reduction of UL27 expression at 1 uM after up to 24 hrs by RT-PCR analysis; type: functional, organism-based; how it was run: as §3
[7] = test system: Human alphaherpesvirus 1; test: Antiviral activity against HSV1 infected in african green monkey Vero cells assessed as reduction of UL54 expression at 1 uM after up to 24 hrs by RT-PCR analysis; type: functional, organism-based; how it was run: as §3
[8] = Therapeutic index, ratio of CC50 for african green monkey Vero cells to EC50 for HSV2; type: cell-based; conditions: read-out: TI; how it was run: as §2
[9] = test system: Human alphaherpesvirus 2; test: Antiviral activity against HSV2 infected in african green monkey Vero cells assessed as inhibition of virus-induced cytopathic effect; type: functional, organism-based
[10] = test system: Human alphaherpesvirus 1; test: Antiviral activity against HSV1 infected in african green monkey Vero cells assessed as log reduction of viral yield at 1 uM after drug washout by plaque assay; type: functional
How it was run: (§4)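 HSV-1 at MOI = 1 in Vero cells, compound at 1 µM in time-of-addition and time-of-removal schedules. Cultures harvested at 24 hpi; virus yield titrated by plaque assay.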

[11] = test system: Human alphaherpesvirus 1; test: Antiviral activity against HSV1 infected in african green monkey Vero cells assessed as log reduction of viral yield at 1 uM treated after 24 hrs post infection by plaque assay; type: functional; how it was run: as §4
[12] = test system: Coxsackievirus B3; test: Antiviral activity against Coxsackievirus B3 infected in african green monkey Vero cells assessed as inhibition of virus-induced cytopathic effect; type: functional, organism-based
[13] = test system: Human alphaherpesvirus 1; test: Antiviral activity against HSV1 infected in african green monkey Vero cells assessed as inhibition DNA synthesis at 1 uM after 24 hrs by RT-PCR analysis; type: functional, organism-based
How it was run: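 Vero monolayer infected with HSV-1 (MOI = 1) with or without 1 µM compound. DNA extracted at 24 hpi; UL52 quantified by real-time PCR. Mean ± SD, n = 3; Student's t-test against untreated controls.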

[14] = test system: Human alphaherpesvirus 1; test: Antiviral activity against HSV1 infected in african green monkey Vero cells assessed as log reduction of viral yield at 1 uM treated after 6 hrs post infection by plaque assay; type: functional; how it was run: as §4
[15] = test system: Human orthopneumovirus; test: Antiviral activity against Human respiratory syncytial virus infected in african green monkey Vero cells assessed as inhibition of virus-induced cytopathic effect; type: functional, organism-based
[16] = test system: Human alphaherpesvirus 1; test: Antiviral activity against HSV1 infected in african green monkey Vero cells assessed as log reduction of viral yield at 1 uM treated after 9 hrs post infection by plaque assay; type: functional; how it was run: as §4
[17] = test system: Human alphaherpesvirus 1; test: Antiviral activity against HSV1 infected in african green monkey Vero cells assessed as inhibition of virus-induced cytopathic effect; type: functional, organism-based
[18] = test system: Influenza A virus; test: Antiviral activity against Influenza A virus H1N1 infected in african green monkey Vero cells assessed as inhibition of virus-induced cytopathic effect; type: functional, organism-based

SMILES | EC50 [1] [µM] | selectivity ratio [2] | CC50 [3] [µM] | Activity [4] | EC50 [5] [µM] | Activity [6] | Activity [7] | selectivity ratio [8] | inhibition [9] | PFU/ml [10] | PFU/ml [11] | inhibition [12] | inhibition [13] | PFU/ml [14] | inhibition [15] | PFU/ml [16] | inhibition [17] | inhibition [18]
Nc1nc2c(ncn2COCCO)c(=O)[nH]1 [ACYCLOVIR] | 1.16 | > 172 | > 200 | Active | 1.72 | Active | inactive | > 116 | – | – | – | – | – | – | – | – | – | –
CC(=O)OC1CCC(Nc2cc(-n3nc(C)c4c3CC(C)(C)CC4=O)ccc2C(N)=O)CC1 (stereo unspecified) | 0.42 | 84.5 | 35.5 | Active | 0.6 | Active | inactive | 59.2 | Active | 6.14 | 7.09 | inactive | Active | 7.13 | inactive | 6.67 | Active | inactive
